Source: ChEMBL document CHEMBL1130433, “Effects of log P and phenyl ring conformation on the binding of 5-phenylhydantoins to the voltage-dependent sodium channel” (J Med Chem, 1997)

These compounds were tested against Sodium channel alpha subunits; brain (Types I, II, III) (Rattus norvegicus, UniProt P04775+P04774+P08104) (assay: Inhibition of [3H]BTX-B binding to Neuronal voltage-dependent sodium channel of rat cerebral cortex synaptoneurosomes).
Assay type: tissue-based
In short: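 Ice-cold buffer dilution, GF/C filtration, scintillation counting. Nonspecific binding measured with 300 μM veratridine. Triplicates with a 40 μM DPH control tube. IC50 by Probit analysis, excluding points below 10% or above 90% inhibition.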

First: CCCCC1(c2cccc(C)c2)NC(=O)NC1=O (centres undefined)
Second: CCCCC1(c2ccc(C)cc2)NC(=O)NC1=O (centres undefined)
The IC50 of the first is 1.6-fold lower: 58 µM for the first, 95 µM for the second.

First: O=C1NC(=O)C2(CCc3ccccc32)N1 (centres undefined)
Second: O=C1NC(=O)C2(CCCc3ccccc32)N1 (centres undefined)
The IC50 of the first is 2.5-fold higher: 2112 µM for the first, 851 µM for the second.

`O=C1NC(=O)C2(CCCCc3ccccc32)N1` (centres undefined) and `O=C1NC(=O)C2(CCCCCc3ccccc32)N1` (centres undefined) are the same in IC50: 251 µM for the first, 251 µM for the second.

Compared with `CC12C(=O)NC(=O)N1CCc1ccccc12` (centres undefined), `CCN1C(=O)NC(=O)[C@@]1(C)c1ccccc1` is 2.9-fold higher in IC50: 250 µM for the first, 720 µM for the second.

Work on `CCCCC1(c2ccccc2C)NC(=O)NC1=O` (centres undefined) yielded an IC50 of 225 µM.
